Measured values: ChEMBL document CHEMBL1124223, “1-Substituted 7-[3-[(ethylamino)methyl]-1-pyrrolidinyl]-6,8- difluoro-1,4-dihydro-4-oxo-3-quinolinecarboxylic acids. New quantitative structure-activity relationships at N1 for the quinolone antibacterials” (1988)
In brackets after ≈: the same amount, converted by molar mass.

Tests used:
Staphylococcus aureus [1] = experiment: Minimum inhibitory concentration against Staphylococcus aureus (UC76).; type: functional
Procedure, shortened: (§1)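 MICs were determined by standard microtitration against a panel of 11 bacterial strains. Aqueous stock solutions were prepared with 0.1 N sodium or potassium hydroxide.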

Mus musculus [2] = experiment: In vivo activity against Streptococcus pyogenes (po); type: functional; settings: read-out: PD50
Procedure, shortened: (§2)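 Median protective dose (PD50, mg/kg) measured in acute, lethal, systemic infections in female Charles River CD-1 mice. A single dose of compound was given at the time of bacterial challenge. Aqueous stock solutions were made with 0.1 N sodium or potassium hydroxide.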

Mus musculus [3] = experiment: In vivo activity against Pseudomonas aeruginosa (po); type: functional; settings: read-out: PD50; procedure, shortened: as §2
Staphylococcus aureus [4] = experiment: Minimum inhibitory concentration against Staphylococcus aureus (H-228).; type: functional; procedure, shortened: as §1
Escherichia coli [5] = experiment: Minimum inhibitory concentration against Escherichia coli (H560); type: functional; procedure, shortened: as §1
Mus musculus [6] = experiment: In vivo activity against Escherichia coli (po); type: functional; settings: read-out: PD50; procedure, shortened: as §2
Mus musculus [7] = experiment: In vivo activity against Streptococcus pneumoniae (po); type: functional; settings: read-out: PD50; procedure, shortened: as §2
Mus musculus [8] = experiment: In vivo activity against Streptococcus pyogenes (sc); type: functional; settings: read-out: PD50; procedure, shortened: as §2
Streptococcus pneumoniae = experiment: Minimum inhibitory concentration against Streptococcus pneumoniae (SV-1).; type: functional; procedure, shortened: as §1
Enterococcus faecalis = experiment: Minimum inhibitory concentration against Streptococcus faecalis (MGH-2).; type: functional; procedure, shortened: as §1
Providencia rettgeri = experiment: Minimum inhibitory concentration against Providencia rettgeri. (M1771); type: functional; procedure, shortened: as §1
Pseudomonas aeruginosa = experiment: Minimum inhibitory concentration against Pseudomonas aeruginosa. (UI-18); type: functional; procedure, shortened: as §1
Enterobacter [9] = experiment: Minimum inhibitory concentration against gram-negative enterobacteriaceae.; type: functional
Procedure, shortened: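 This value is the geometric mean of microtitration MICs for the Gram-negative Enterobacteriaceae strains in the 11-organism panel. Aqueous stocks were prepared in 0.1 N sodium or potassium hydroxide.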

Mus musculus [10] = experiment: In vivo activity against Pseudomonas aeruginosa (sc); type: functional; settings: read-out: PD50; procedure, shortened: as §2
Mus musculus [11] = experiment: In vivo activity against Escherichia coli (sc); type: functional; settings: read-out: PD50; procedure, shortened: as §2
Mus musculus [12] = experiment: In vivo activity against Streptococcus pneumoniae (sc); type: functional; settings: read-out: PD50; procedure, shortened: as §2
Streptococcus pyogenes = experiment: Minimum inhibitory concentration against Streptococcus pyogenes (C203).; type: functional; procedure, shortened: as §1
Klebsiella pneumoniae = experiment: Minimum inhibitory concentration against Klebsiella pneumoniae (MGH-2); type: functional; procedure, shortened: as §1
Enterobacter [13] = experiment: Minimum inhibitory concentration as geometric mean calculated for the gram-negative enterobacteriaceae.; type: functional
Procedure, shortened: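 MICs were determined by standard microtitration. The value is the geometric mean of the MICs across the Gram-negative Enterobacteriaceae strains in the test panel.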

Escherichia coli [14] = experiment: Minimum inhibitory concentration against Escherichia coli (vogel); type: functional; procedure, shortened: as §1
Enterobacter cloacae = experiment: Minimum inhibitory concentration against Enterobacter cloacae. (MA2446).; type: functional
Escherichia coli [15] = experiment: Potency against Gram-negative mean; type: functional
Escherichia coli [16] = experiment: Potency against Escherichia coli (H560); type: functional
[17] = biological target: DNA gyrase (Escherichia coli) (UniProt P0AES6+P0AES4); experiment: Concentration required for 50% inhibition of gyrase.; type: protein-complex assay
Procedure, shortened: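 DNA gyrase inhibition: the drug concentration (µg/mL) giving 50% inhibition (I50) was recorded, along with the lowest concentration inducing gyrase-mediated DNA cleavage. Data come from duplicate experiments with ±50% reproducibility.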

| Compound | MIC (Staphylococcus aureus [1]) [µg/mL] | ED50 (Mus musculus [2]) [mg/kg] | ED50 (Mus musculus [3]) [mg/kg] | MIC (Staphylococcus aureus [4]) [µg/mL] | MIC (Escherichia coli [5]) [µg/mL] | ED50 (Mus musculus [6]) [mg/kg] | ED50 (Mus musculus [7]) [mg/kg] | ED50 (Mus musculus [8]) [mg/kg] | MIC (Streptococcus pneumoniae) [µg/mL] | MIC (Enterococcus faecalis) [µg/mL] | MIC (Providencia rettgeri) [µg/mL] | MIC (Pseudomonas aeruginosa) [µg/mL] | MIC (Enterobacter [9]) [µg/mL] | ED50 (Mus musculus [10]) [mg/kg] | ED50 (Mus musculus [11]) [mg/kg] | ED50 (Mus musculus [12]) [mg/kg] | MIC (Streptococcus pyogenes) [µg/mL] | MIC (Klebsiella pneumoniae) [µg/mL] | MIC (Escherichia coli [14]) [µg/mL] | MIC (Enterobacter cloacae) [µg/mL] | other results |
| --- | --- | --- | --- | --- | --- | --- | --- | --- | --- | --- | --- | --- | --- | --- | --- | --- | --- | --- | --- | --- | --- |
| O=C(O)c1cn(C2CC2)c2cc(N3CCNCC3)c(F)cc2c1=O [CIPROFLOXACIN] | 0.2 (≈ 0.604 µM) | > 100 | 25 | 3.1 (≈ 9.36 µM) | 0.025 (≈ 0.0754 µM) | 1 | > 100 | 20 | 1.6 (≈ 4.83 µM) | 0.8 (≈ 2.41 µM) | 0.1 (≈ 0.302 µM) | 0.4 (≈ 1.21 µM) | 0.06 (≈ 0.181 µM) | 5 | 0.3 | 29 | 0.8 (≈ 2.41 µM) | 0.1 (≈ 0.302 µM) |  |  |  |
| CCn1cc(C(=O)O)c(=O)c2cc(F)c(N3CCNCC3)cc21 [NORFLOXACIN] | 0.05 (≈ 0.157 µM) | > 100 | 76 | 0.8 (≈ 2.51 µM) | 0.1 (≈ 0.313 µM) | 4 | > 100 | 45 | 1.6 (≈ 5.01 µM) | 1.6 (≈ 5.01 µM) | 0.05 (≈ 0.157 µM) | 0.2 (≈ 0.626 µM) |  | 11 | 0.6 | > 100 | 0.8 (≈ 2.51 µM) | 0.05 (≈ 0.157 µM) | 0.025 (≈ 0.0783 µM) | 0.1 (≈ 0.313 µM) | MIC (Enterobacter [13]): 0.06 µg/mL (≈ 0.188 µM) |
| CCNCC1CCN(c2c(F)cc3c(=O)c(C(=O)O)cn(CC)c3c2F)C1 (configuration not stated) [MERAFLOXACIN] | 0.05 (≈ 0.132 µM) | 9 | > 200 | 0.1 (≈ 0.264 µM) | 0.1 (≈ 0.264 µM) | 12 | 20 | 3 | 0.1 (≈ 0.264 µM) | 0.1 (≈ 0.264 µM) | 0.4 (≈ 1.05 µM) | 1.6 (≈ 4.22 µM) | 0.17 (≈ 0.448 µM) | 76 | 2 | 4 | 0.1 (≈ 0.264 µM) | 0.2 (≈ 0.527 µM) | 0.1 (≈ 0.264 µM) | 0.2 (≈ 0.527 µM) | Log (Escherichia coli [15]): 6.35 1/M MIC; Log (Escherichia coli [16]): 6.59 1/M MIC |
| CCNCC1CCN(c2c(F)cc3c(=O)c(C(=O)O)cn(C4CC4)c3c2F)C1 (configuration not stated) [PD-117558] | 0.006 (≈ 0.0153 µM) | 2 | 40 | 0.05 (≈ 0.128 µM) | 0.013 (≈ 0.0332 µM) | 4 | 3 | 0.5 | 0.025 (≈ 0.0639 µM) | 0.025 (≈ 0.0639 µM) | 0.2 (≈ 0.511 µM) | 0.4 (≈ 1.02 µM) | 0.06 (≈ 0.153 µM) | 13 | 1 | 2 | 0.025 (≈ 0.0639 µM) | 0.05 (≈ 0.128 µM) | 0.05 (≈ 0.128 µM) | 0.1 (≈ 0.255 µM) | IC50 [17]: 1.4 µg/mL (≈ 3.58 µM) |
| CCNCC1CCN(c2c(F)cc3c(=O)c(C(=O)O)cn(NC)c3c2F)C1 (configuration not stated) | 0.2 (≈ 0.526 µM) |  |  | 0.4 (≈ 1.05 µM) | 0.2 (≈ 0.526 µM) |  |  |  | 0.1 (≈ 0.263 µM) | 0.4 (≈ 1.05 µM) | 1.6 (≈ 4.21 µM) | 0.8 (≈ 2.1 µM) | 0.3 (≈ 0.789 µM) |  |  |  | 0.2 (≈ 0.526 µM) | 0.2 (≈ 0.526 µM) | 0.2 (≈ 0.526 µM) | 0.2 (≈ 0.526 µM) | IC50 [17]: 27 µg/mL (≈ 71 µM) |
| CN1CCN(c2cc3c(cc2F)c(=O)c(C(=O)O)cn3-c2ccc(F)cc2)CC1 [DIFLOXACIN] | 0.4 (≈ 1 µM) | 7 | 14 | 1.6 (≈ 4.01 µM) | 0.05 (≈ 0.125 µM) | 2 | 16 | 7 | 1.6 (≈ 4.01 µM) | 3.1 (≈ 7.76 µM) | 1.6 (≈ 4.01 µM) | 0.8 (≈ 2 µM) | 0.4 (≈ 1 µM) | 14 | 2 | 13 | 1.6 (≈ 4.01 µM) | 0.4 (≈ 1 µM) | 0.4 (≈ 1 µM) | 0.8 (≈ 2 µM) |  |
| CCNCC1CCN(c2c(F)cc3c(=O)c(C(=O)O)cn(CC4CC4)c3c2F)C1 (configuration not stated) | 0.1 (≈ 0.247 µM) |  |  | 0.2 (≈ 0.493 µM) | 0.8 (≈ 1.97 µM) |  |  |  | 0.8 (≈ 1.97 µM) | 0.8 (≈ 1.97 µM) | 12.5 (≈ 30.8 µM) | 25 (≈ 61.7 µM) | 2.09 (≈ 5.15 µM) |  |  |  | 0.4 (≈ 0.987 µM) | 1.6 (≈ 3.95 µM) | 0.8 (≈ 1.97 µM) | 3.1 (≈ 7.65 µM) | IC50 [17]: 30 µg/mL (≈ 74 µM) |
